Laboratory results: ChEMBL document CHEMBL2040714, “Synthesis of methylated quercetin derivatives and their reversal activities on P-gp- and BCRP-mediated multidrug resistance tumour cells” (Eur J Med Chem, 2012)

How the values were obtained:
[1] = tested on: L929; test: Cytotoxicity against mouse L929 cells after 5 days by MTS assay; assay type: cell-based; conditions: L929, 120 h
Summary of the method: (§1)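 Cells seeded in 96-well plates (6000/well for LCC6 and LCC6MDR) and exposed to a range of derivative concentrations, dissolved in DMSO at no more than 1% final, for 5 days at 37 °C. Viability read by MTS; IC50 taken from dose–response curves. Three repeats, mean ± SEM. LCC6 lines grown in DMEM with 10% heat-inactivated FBS; L929 is a mouse fibroblast line.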

[2] = Cytotoxicity against human LCC-6 cells after 5 days by MTS assay; assay type: cell-based; conditions: LCC-6, 120 h; summary of the method: as §1
[3] = Cytotoxicity against multidrug resistant human LCC6MDR cells after 5 days by MTS assay; conditions: 120 h
[4] = molecular target: T1, Broad substrate specificity ATP-binding cassette transporter ABCG2 (Homo sapiens, UniProt Q9UNQ0); test: Reversal of BCRP-mediated drug resistant in human MCF7-MX100 cells assessed as potentiation of topotecan-induced cytotoxicity at 1 uM after 5 days by MTS assay; assay type: cell-based; conditions: mcf7-mx100, 120 h
T1 sequence (Q9UNQ0 whole entry): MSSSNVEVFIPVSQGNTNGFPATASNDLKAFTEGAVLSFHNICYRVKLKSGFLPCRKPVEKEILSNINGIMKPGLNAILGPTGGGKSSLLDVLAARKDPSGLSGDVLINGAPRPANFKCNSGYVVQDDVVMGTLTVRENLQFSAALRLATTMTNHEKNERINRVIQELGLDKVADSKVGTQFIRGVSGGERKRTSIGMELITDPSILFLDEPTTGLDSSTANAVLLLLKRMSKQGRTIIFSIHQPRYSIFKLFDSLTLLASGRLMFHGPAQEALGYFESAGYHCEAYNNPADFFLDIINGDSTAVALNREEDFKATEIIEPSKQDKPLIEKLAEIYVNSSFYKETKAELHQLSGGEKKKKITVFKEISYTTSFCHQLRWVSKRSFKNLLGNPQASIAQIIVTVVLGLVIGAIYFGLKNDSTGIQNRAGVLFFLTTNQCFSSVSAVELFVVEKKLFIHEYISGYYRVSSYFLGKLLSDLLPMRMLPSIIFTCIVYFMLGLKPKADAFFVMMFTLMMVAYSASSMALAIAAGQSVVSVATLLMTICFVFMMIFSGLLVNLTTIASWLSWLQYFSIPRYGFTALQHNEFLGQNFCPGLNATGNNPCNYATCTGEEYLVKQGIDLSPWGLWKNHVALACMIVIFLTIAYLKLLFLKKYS

[5] = species: Homo sapiens; test: Reversal of p-glycoprotein-mediated drug resistant in human LCC-6/MDR cells assessed as potentiation of paclitaxel-induced cytotoxicity at 1 uM after 5 days by MTS assay; assay type: cell-based
Summary of the method: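 LCC6MDR cells (6000/well, DMEM with 10% FBS) given paclitaxel over a range of doses, with or without 1 μM modulator, for 5 days at 37 °C; MTS read-out. IC50 from dose–response curves, and RF = IC50 without / IC50 with 1.0 μM modulator. N = 2–4 independent experiments, mean ± SEM.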

[6] = molecular target: Multidrug resistance-associated protein 1 (Homo sapiens, UniProt P33527); test: Reversal of MRP1-mediated drug resistant in human 2008/MRP1 cells assessed as potentiation of doxorubicin-induced cytotoxicity at 1 uM after 5 days by MTS assay; assay type: cell-based; conditions: 2008/mrp1, 120 h
Sequence of Multidrug resistance-associated protein 1 (P33527 whole entry): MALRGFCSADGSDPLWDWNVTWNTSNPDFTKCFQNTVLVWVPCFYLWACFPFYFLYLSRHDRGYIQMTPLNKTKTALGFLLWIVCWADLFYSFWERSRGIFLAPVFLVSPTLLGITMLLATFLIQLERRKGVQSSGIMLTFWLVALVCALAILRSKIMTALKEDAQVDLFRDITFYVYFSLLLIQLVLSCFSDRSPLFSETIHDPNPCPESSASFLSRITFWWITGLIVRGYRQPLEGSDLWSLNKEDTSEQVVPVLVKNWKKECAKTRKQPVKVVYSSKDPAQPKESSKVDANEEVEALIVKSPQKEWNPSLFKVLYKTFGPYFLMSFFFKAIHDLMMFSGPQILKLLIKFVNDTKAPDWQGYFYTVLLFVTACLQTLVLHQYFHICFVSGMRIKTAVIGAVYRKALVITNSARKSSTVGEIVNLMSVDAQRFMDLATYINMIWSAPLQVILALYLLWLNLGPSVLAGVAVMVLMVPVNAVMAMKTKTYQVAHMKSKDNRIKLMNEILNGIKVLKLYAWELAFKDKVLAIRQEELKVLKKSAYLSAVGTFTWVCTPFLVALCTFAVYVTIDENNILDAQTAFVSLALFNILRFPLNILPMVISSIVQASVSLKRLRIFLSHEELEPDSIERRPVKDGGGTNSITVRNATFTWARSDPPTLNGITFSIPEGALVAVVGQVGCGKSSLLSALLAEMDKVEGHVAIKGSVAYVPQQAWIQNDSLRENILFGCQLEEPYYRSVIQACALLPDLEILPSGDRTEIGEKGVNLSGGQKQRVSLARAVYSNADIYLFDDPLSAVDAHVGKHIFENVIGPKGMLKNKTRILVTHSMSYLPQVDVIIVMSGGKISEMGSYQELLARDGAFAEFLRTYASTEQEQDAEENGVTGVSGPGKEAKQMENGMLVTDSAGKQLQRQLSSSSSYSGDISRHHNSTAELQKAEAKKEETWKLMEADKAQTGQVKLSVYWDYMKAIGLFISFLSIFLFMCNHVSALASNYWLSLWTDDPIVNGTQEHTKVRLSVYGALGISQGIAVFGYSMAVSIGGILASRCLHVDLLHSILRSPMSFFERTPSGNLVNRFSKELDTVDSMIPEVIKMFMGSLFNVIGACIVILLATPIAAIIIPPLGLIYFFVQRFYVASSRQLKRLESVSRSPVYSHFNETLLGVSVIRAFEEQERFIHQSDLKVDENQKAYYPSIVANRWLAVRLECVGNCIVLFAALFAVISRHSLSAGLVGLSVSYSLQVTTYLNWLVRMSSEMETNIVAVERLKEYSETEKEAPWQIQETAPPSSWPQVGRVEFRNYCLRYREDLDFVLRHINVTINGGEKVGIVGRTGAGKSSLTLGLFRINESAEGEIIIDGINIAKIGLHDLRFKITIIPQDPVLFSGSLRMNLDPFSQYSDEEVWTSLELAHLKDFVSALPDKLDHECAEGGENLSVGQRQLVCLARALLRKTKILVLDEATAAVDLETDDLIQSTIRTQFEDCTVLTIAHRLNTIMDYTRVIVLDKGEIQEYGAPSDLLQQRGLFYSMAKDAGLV

[7] = molecular target: T1, Broad substrate specificity ATP-binding cassette transporter ABCG2; test: Reversal of BCRP-mediated drug resistant in human HEK293/R2 cells assessed as potentiation of topotecan-induced cytotoxicity at 1 uM after 5 days by MTS assay; assay type: cell-based; conditions: hek293/r2, 120 h
[8] = tested on: NCI/ADR-RES; test: Modulation of p-glycoprotein-mediated drug resistant in human MCF7/ADR cells assessed as increase of daunomycin accumulation at 100 uM; assay type: cell-based

Row | SMILES | IC50 [1] | IC50 [2] | IC50 [3] | fold change (FC) [4] | fold change (FC) [5] | fold change (FC) [6] | fold change (FC) [7] | Activity [8]
1 | COc1cc(OC)c2c(=O)c(OCCOc3cc4c(Nc5ccc(F)c(Cl)c5)ncnc4cc3OC)c(-c3ccc(OC)c(OC)c3)oc2c1 | > 100 µM | > 100 µM | > 100 µM | 1.2 | 1.5 | 1 | 4.3 | 
2 | COc1cc(OC)c2c(=O)c(OC(=O)c3cc(OC)c(OC)c(OC)c3)c(-c3ccc(OC)c(OC)c3)oc2c1 | 74.1 µM | > 79 µM | 87.4 µM | 9.6 | 2.1 | 0.9 | 5.8 | 
3 | COc1cc(OC)c2c(=O)c(OCCO)c(-c3ccc(OC)c(OC)c3)oc2c1 | > 100 µM | > 100 µM | > 100 µM | 1.5 | 1.4 | 0.8 | 3.9 | 
4 | COc1cc(OC)c2c(=O)c(OCCOC(=O)c3cc(OC)c(OC)c(OC)c3)c(-c3ccc(OC)c(OC)c3)oc2c1 | > 100 µM | > 100 µM | > 100 µM | 2 | 3.2 | 1.1 | 4.7 | 
5 | COc1cc(OC)c2c(=O)c(OCCn3cnc4c(=O)n(C)c(=O)n(C)c43)c(-c3ccc(OC)c(OC)c3)oc2c1 | > 100 µM | > 100 µM | > 100 µM | 1.4 | 1.2 | 1 | 1.4 | 
6 | COc1cc(OC)c2c(=O)c(OCCOC(=O)c3ccc(OC)c(OC)c3)c(-c3ccc(OC)c(OC)c3)oc2c1 | > 100 µM | > 100 µM | > 100 µM | 6.7 | 6.4 | 1.2 | 4.6 | 
7 | O=c1c(O)c(-c2ccc(O)c(O)c2)oc2cc(O)cc(O)c12 [QUERCETIN] | > 100 µM | > 100 µM | > 100 µM |  |  |  |  | 202%
8 | COc1ccc(CCN(C)CCCC(C#N)(c2ccc(OC)c(OC)c2)C(C)C)cc1OC (configuration not stated) |  |  |  |  |  |  |  | 229%
9 | COc1cc(OC)c2c(=O)c(OC)c(-c3ccc(OC)c(OC)c3)oc2c1 | > 100 µM | > 100 µM | > 100 µM | 7.9 | 1.9 | 0.8 | 8.7 | 
10 | COc1cc(OC)c2c(=O)c(OCCOC(=O)/C=C/c3cc(OC)c(OC)c(OC)c3)c(-c3ccc(OC)c(OC)c3)oc2c1 | > 100 µM | > 100 µM | > 100 µM | 9.1 | 6 | 1.5 | 14 | 
11 | COc1cc(O)c2c(=O)c(OC)c(-c3ccc(OC)c(OC)c3)oc2c1 [RETUSIN] | > 100 µM | > 100 µM | > 100 µM | 19.3 | 3.7 | 0.7 | 13 | 
12 | COc1cc(OC)c2c(=O)c(O)c(-c3ccc(OC)c(OC)c3)oc2c1 | > 100 µM | > 100 µM | > 100 µM | 6 | 1.7 | 0.7 | 3.3 | 
13 | COc1cc(OC)c2c(=O)c(OCC(=O)c3ccc(OC)c(OC)c3)c(-c3ccc(OC)c(OC)c3)oc2c1 | > 100 µM | > 100 µM | > 100 µM | 1.4 | 1.3 | 0.9 | 1.4 | 
14 | COc1cc(OC)c2c(=O)c(OCCn3cnc4c(N)ncnc43)c(-c3ccc(OC)c(OC)c3)oc2c1 | > 100 µM | > 100 µM | > 100 µM | 1.2 | 1.1 | 0.8 | 1.2 | 
15 | C[C@@H]1O[C@@H](OC[C@H]2O[C@@H](Oc3c(-c4ccc(O)c(O)c4)oc4cc(O)cc(O)c4c3=O)[C@H](O)[C@@H](O)[C@@H]2O)[C@H](O)[C@H](O)[C@H]1O [RUTIN] | > 100 µM | > 100 µM | > 100 µM | 4.3 | 0.9 | 1.2 | 1.3 | 
16 | COc1ccc(C(=O)OCCOc2c(-c3ccc(OC)c(OC)c3)oc3cc(OC)cc(OC)c3c2=O)cc1 | > 100 µM | > 100 µM | > 100 µM | 7.3 | 11.3 | 1.5 | 12.1 | 
17 | COc1cc(OC)c2c(=O)c(OCc3cc(OC)c(OC)c(OC)c3)c(-c3ccc(OC)c(OC)c3)oc2c1 | 17.6 µM | 14.5 µM | 46.6 µM | 4.7 | 9.6 | 1.2 | 11.3 | 
18 | COc1cc(OC)c2c(=O)c(O[C@@H]3O[C@H](CO[C@@H]4O[C@@H](C)[C@H](OC)[C@@H](OC)[C@H]4OC)[C@@H](OC)[C@H](OC)[C@H]3OC)c(-c3ccc(OC)c(OC)c3)oc2c1 | > 100 µM | > 100 µM | > 100 µM | 5.3 | 1 | 1.4 | 1.5 | 
